From ChEMBL document CHEMBL1833903, “Isomeric acetoxy analogs of celecoxib and their evaluation as cyclooxygenase inhibitors” (Bioorg Med Chem Lett, 2011)
Activity calls are given as the source filed them. The rule behind the calls is not given here.

Experiments:
[1] = molecular target: T1, Prostaglandin G/H synthase 1 (Ovis aries, UniProt P05979); assay: Inhibition of ovine COX1 by enzyme immuno assay
T1 sequence (P05979 whole entry): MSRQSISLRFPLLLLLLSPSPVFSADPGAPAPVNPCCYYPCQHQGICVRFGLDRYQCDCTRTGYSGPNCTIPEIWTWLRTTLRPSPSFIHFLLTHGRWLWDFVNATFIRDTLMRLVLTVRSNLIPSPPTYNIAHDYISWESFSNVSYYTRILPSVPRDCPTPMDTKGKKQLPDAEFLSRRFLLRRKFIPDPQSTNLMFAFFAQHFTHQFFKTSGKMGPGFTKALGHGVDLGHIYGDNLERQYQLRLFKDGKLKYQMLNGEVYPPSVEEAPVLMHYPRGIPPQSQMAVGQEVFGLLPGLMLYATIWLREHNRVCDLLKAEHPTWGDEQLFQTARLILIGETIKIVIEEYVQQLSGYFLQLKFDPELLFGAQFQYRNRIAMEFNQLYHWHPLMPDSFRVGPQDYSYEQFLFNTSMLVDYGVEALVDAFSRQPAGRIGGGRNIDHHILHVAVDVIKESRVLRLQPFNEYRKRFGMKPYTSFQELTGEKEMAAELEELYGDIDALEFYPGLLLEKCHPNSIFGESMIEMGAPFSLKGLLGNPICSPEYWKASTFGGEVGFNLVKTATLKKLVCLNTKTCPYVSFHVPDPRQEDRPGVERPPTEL

Rattus norvegicus [2] = assay: Antiinflammatory activity in rat assessed as inhibition of carrageenan-induced hind paw edema at 50 mg/kg, po measured after 3 hrs post dose; type: functional, organism-based; set-up: dose 50 mg/kg
How it was run: (§1)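 Male Sprague-Dawley rats; paw edema induced with carrageenan; test compound given orally at the stated dose. Edema inhibition read 3 h after dosing, as a mean of n = 4. ED50 values were derived where determined.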

Rattus norvegicus [3] = assay: Antiinflammatory activity in rat assessed as inhibition of carrageenan-induced hind paw edema at 10 mg/kg, po measured after 3 hrs post dose; type: functional, organism-based; set-up: dose 10 mg/kg; how it was run: as §1
Rattus norvegicus [4] = assay: Antiinflammatory activity in po dosed rat assessed as inhibition of carrageenan-induced hind paw edema measured after 3 hrs post dose; type: functional; how it was run: as §1

SMILES: CC(=O)Oc1ccc(-c2cc(C(F)(F)F)nn2-c2ccc(S(N)(=O)=O)cc2)cc1
- IC50 [1]: > 100 µM
- inhibition (Rattus norvegicus [2]): inactive

SMILES: CC(=O)Oc1cc(F)ccc1-c1cc(C(F)(F)F)nn1-c1ccc(S(C)(=O)=O)cc1
- IC50 [1]: > 100 µM

SMILES: CC(=O)Oc1cc(C)ccc1-c1cc(C(F)(F)F)nn1-c1ccc(S(N)(=O)=O)cc1
- IC50 [1]: > 100 µM
- inhibition (Rattus norvegicus [2]): inactive

SMILES: CC(=O)Oc1ccccc1-c1cc(C(F)(F)F)nn1-c1ccc(S(N)(=O)=O)cc1
- IC50 [1]: > 100 µM

SMILES: Cc1ccc(-c2cc(C(F)(F)F)nn2-c2ccc(S(N)(=O)=O)cc2)c(O)c1
- inhibition (Rattus norvegicus [3]): inactive
- IC50 [1]: 36 µM

SMILES: CC(=O)Oc1cc(-c2cc(C(F)(F)F)nn2-c2ccc(S(N)(=O)=O)cc2)ccc1C
- IC50 [1]: > 100 µM
- inhibition (Rattus norvegicus [2]): inactive

SMILES: CC(=O)Oc1cc(F)ccc1-c1cc(C(F)(F)F)nn1-c1ccc(S(N)(=O)=O)cc1
- ED50 (Rattus norvegicus [4]; Rattus norvegicus, po, 3 h, read-out: ED50): 42.3 mg/kg
- IC50 [1]: 0.7 µM

SMILES: CC(=O)Oc1cccc(-c2cc(C(F)(F)F)nn2-c2ccc(S(C)(=O)=O)cc2)c1
- IC50 [1]: > 100 µM

SMILES: CC(C)Cc1ccc(C(C)C(=O)O)cc1 (centres undefined) [IBUPROFEN]
- ED50 (Rattus norvegicus [4]): 67.4 mg/kg

SMILES: CC(=O)Oc1cccc(-c2cc(C(F)(F)F)nn2-c2ccc(S(N)(=O)=O)cc2)c1
- IC50 [1]: > 100 µM

SMILES: CC(=O)Oc1cc(C)ccc1-c1cc(C(F)(F)F)nn1-c1ccc(S(C)(=O)=O)cc1
- IC50 [1]: > 100 µM

SMILES: CC(=O)Oc1ccccc1C(=O)O [ASPIRIN]
- ED50 (Rattus norvegicus [4]): 129 mg/kg

SMILES: CC(=O)Oc1ccc(-c2cc(C(F)(F)F)nn2-c2ccc(S(C)(=O)=O)cc2)cc1
- IC50 [1]: 80.3 µM

SMILES: CC(=O)Oc1cc(-c2cc(C(F)(F)F)nn2-c2ccc(S(C)(=O)=O)cc2)ccc1C
- inhibition (Rattus norvegicus [3]): inactive
